According to ChEMBL document CHEMBL4219108, “Synthesis, photophysical properties, and photodynamic activity of positional isomers of TFPP-glucose conjugates” (Bioorg Med Chem, 2018):
Activity calls are given as the source filed them. The calls are words filed in the database; no cut-off is given here.

Assays:
[1] = Drug uptake in rat RGK1 cells at 2.5 uM measured after 8 to 24 hrs by fluorescence assay; type: ADME, cell-based
Method in brief: (§1)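 RGK cells (MNNG-induced mutant of rat RGM gastric mucosal line; DMEM/F12 1:1, 10% FCS, antibiotic-antimycotic) plated 2.5×10^6/well for 24 h. Pre-incubated 2 h with or without cytochalasin B (50 µM final), then given 2.5 µM compound in medium with 1% DMSO for 8 or 24 h. PBS-washed twice, lysed in DMSO. Fluorescence read at ex 430/em 650 nm and quantified against per-compound DMSO calibration. Mean ± SD of three replicates.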

[2] = system: HeLa; assay: Phototoxicity against human HeLa cells assessed as reduction in cell survival up to 1 uM pretreated for 24 hrs followed by 16 J/cm2 irradiation with halogen lamp measured after 24 hrs by CCK8 assay; type: functional, cell-based
Method in brief: (§2)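 HeLa, U251 (DMEM, 10% FCS) or RGK cells plated 5×10^3/well and grown 24 h. Conjugate added at 0.1–1 µM (final 1% DMSO) for 24 h. Cells PBS-washed twice, given fresh medium and irradiated with a 100 W halogen lamp (water jacket, λ >500 nm) to 16 J cm⁻². WST-8 absorbance read at 450 nm 24 h later; survival normalized to untreated wells. EC50 for 50% cell death. Mean ± SD of six replicates.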

[3] = Dark toxicity in human HeLa cells assessed as reduction in cell survival at 1 uM measured after 24 hrs by CCK8 assay; type: cell-based
Method in brief: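 HeLa cells seeded 5×10^3/well, grown 24 h (37°C, 5% CO2), then given conjugate at 1.0 μM (final 1% DMSO) for 24 h. Washed twice with PBS, fresh medium added, kept without light (0 J cm⁻²). WST-8 (CCK-8) read at 450 nm 24 h later. Survival normalized to untreated wells; mean ± SD of six replicates.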

[4] = system: U-251; assay: Phototoxicity against human U251 cells assessed as reduction in cell survival at 0.2 to 1 uM pretreated for 24 hrs followed by 16 J/cm2 irradiation with halogen lamp measured after 24 hrs by CCK8 assay; type: functional, cell-based; method in brief: as §2
[5] = Drug uptake in rat RGK1 cells at 2.5 uM measured after 8 to 24 hrs in presence of GLUT1 inhibitor cytochalasin B by fluorescence assay; type: ADME, cell-based; method in brief: as §1
[6] = n-Octanol/water partition co-efficient, log P of the compound by RP-TLC method; type: physicochemical
Method in brief: (§3)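 Log P (n-octanol/water partition) determined by reverse-phase thin-layer chromatography.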

[7] = organism: Rattus norvegicus; assay: Phototoxicity against rat RGK1 cells assessed as reduction in cell survival at 0.2 to 1 uM pretreated for 24 hrs followed by 16 J/cm2 irradiation with halogen lamp measured after 24 hrs by CCK8 assay; type: functional, cell-based; method in brief: as §2
[8] = Lipophilicity, log P of the compound; type: physicochemical; conditions: octanol/water; method in brief: as §3

Row | SMILES | Drug uptake [1] | Drug uptake [5] | logP [6] | logP [8] | Activity [2] | Activity [3] | Activity [4] | Activity [7]
1 | OC[C@H]1OC(O)[C@H](O)[C@@H](Sc2c(F)c(F)c(-c3c4nc(c(-c5c(F)c(F)c(F)c(F)c5F)c5ccc([nH]5)c(-c5c(F)c(F)c(F)c(F)c5F)c5nc(c(-c6c(F)c(F)c(F)c(F)c6F)c6ccc3[nH]6)C=C5)C=C4)c(F)c2F)[C@@H]1O (stereo partly specified) | Active | Not Active | 6.21 |  | Active | Non-Toxic | Active | Active
2 | OC[C@H]1OC(O)[C@H](Sc2c(F)c(F)c(-c3c4nc(c(-c5c(F)c(F)c(F)c(F)c5F)c5ccc([nH]5)c(-c5c(F)c(F)c(F)c(F)c5F)c5nc(c(-c6c(F)c(F)c(F)c(F)c6F)c6ccc3[nH]6)C=C5)C=C4)c(F)c2F)[C@@H](O)[C@@H]1O (stereo partly specified) | Active | Not Active | 6.87 |  | inactive | Non-Toxic | inactive | inactive
3 | OC[C@H]1OC(O)[C@H](O)[C@@H](O)[C@@H]1Sc1c(F)c(F)c(-c2c3nc(c(-c4c(F)c(F)c(F)c(F)c4F)c4ccc([nH]4)c(-c4c(F)c(F)c(F)c(F)c4F)c4nc(c(-c5c(F)c(F)c(F)c(F)c5F)c5ccc2[nH]5)C=C4)C=C3)c(F)c1F (stereo partly specified) | Active | Not Active | 6.3 |  | Active | Non-Toxic | Active | Active
4 | OC1O[C@H](CSc2c(F)c(F)c(-c3c4nc(c(-c5c(F)c(F)c(F)c(F)c5F)c5ccc([nH]5)c(-c5c(F)c(F)c(F)c(F)c5F)c5nc(c(-c6c(F)c(F)c(F)c(F)c6F)c6ccc3[nH]6)C=C5)C=C4)c(F)c2F)[C@@H](O)[C@H](O)[C@H]1O (stereo partly specified) | Active |  | 6.5 |  | Active | Non-Toxic | Active | Active

Second part, led by results:

Row | Drug uptake [1] | Drug uptake [5] | logP [6] | logP [8] | SMILES | Activity [2] | Activity [3] | Activity [4] | Activity [7]
5 |  |  |  | 5.4 | OCCOc1c(F)c(F)c(-c2c3nc(c(-c4c(F)c(F)c(OCCO)c(F)c4F)c4ccc([nH]4)c(-c4c(F)c(F)c(OCCO)c(F)c4F)c4nc(c(-c5c(F)c(F)c(F)c(F)c5F)c5ccc2[nH]5)C=C4)C=C3)c(F)c1F |  |  |  | 
6 |  |  |  | 6.5 | OCCOc1c(F)c(F)c(-c2c3nc(c(-c4c(F)c(F)c(OCCO)c(F)c4F)c4ccc([nH]4)c(-c4c(F)c(F)c(F)c(F)c4F)c4nc(c(-c5c(F)c(F)c(F)c(F)c5F)c5ccc2[nH]5)C=C4)C=C3)c(F)c1F |  |  |  | 
7 |  |  |  | 6.5 | OCCOc1c(F)c(F)c(-c2c3nc(c(-c4c(F)c(F)c(F)c(F)c4F)c4ccc([nH]4)c(-c4c(F)c(F)c(OCCO)c(F)c4F)c4nc(c(-c5c(F)c(F)c(F)c(F)c5F)c5ccc2[nH]5)C=C4)C=C3)c(F)c1F |  |  |  | 
8 | Active |  | 6.05 |  | OC[C@H]1OC(Sc2c(F)c(F)c(-c3c4nc(c(-c5c(F)c(F)c(F)c(F)c5F)c5ccc([nH]5)c(-c5c(F)c(F)c(F)c(F)c5F)c5nc(c(-c6c(F)c(F)c(F)c(F)c6F)c6ccc3[nH]6)C=C5)C=C4)c(F)c2F)[C@H](O)[C@@H](O)[C@@H]1O (stereo partly specified) | Active | Non-Toxic | Active | Active
